Test [1] has as its target T1, Histone acetyltransferase p300 (Homo sapiens, UniProt Q09472). Put plainly: Inhibition of GST-p300 HAT assessed as histone acetylation. The gist of the method:
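Recombinant histones H1, H2A, H2B, H3 and H4 were acetylated in vitro by the p300 HAT domain. Acetylated histones were detected by gel autoradiography, with Coomassie staining for total histone. IC50 was taken from densitometric dose–response curves, as the mean of at least three separate experiments.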

For test [2], the target named is T1, Histone acetyltransferase p300. Put plainly: Activity of GST-p300 HAT assessed as HAT activity at 21 uM. The gist of the method: (§1)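 The same in vitro HAT assay was run with equal molar amounts of p300, PCAF and GCN5, each with a test compound at 5 or 21 µM. Acetylation was quantified by densitometry and expressed as percent variation from the DMSO-treated sample. Values are the mean of three independent experiments ± standard error.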

Test [3] addresses Histone acetyltransferase KAT2A (Homo sapiens) (UniProt Q92830). Put plainly: Activity of GST-GCN5 assessed as HAT activity at 21 uM. The essentials:
as §1

Test [4] concerns HeLa. Put plainly: Acetylation of H3 in HeLa cells expressing H2B-EYFP upto 200 uM. Format: functional, cell-based. Conditions: Homo sapiens. The essentials:
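H2B-EYFP HeLa cells in 10% FCS-DMEM were treated with various compound concentrations up to 200 µM, then immunostained with anti-acetyl-H3 antibodies. H2B-EYFP fluorescence served as an internal control for protein expression.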

Test [5] deals with Histone acetyltransferase KAT2B (Homo sapiens) (UniProt Q92831). Put plainly: Activity of GST-PCAF assessed as HAT activity at 21 uM. The gist of the method: as §1
Histone acetyltransferase KAT2B (Homo sapiens), sequence (Q92831 whole entry, looked up): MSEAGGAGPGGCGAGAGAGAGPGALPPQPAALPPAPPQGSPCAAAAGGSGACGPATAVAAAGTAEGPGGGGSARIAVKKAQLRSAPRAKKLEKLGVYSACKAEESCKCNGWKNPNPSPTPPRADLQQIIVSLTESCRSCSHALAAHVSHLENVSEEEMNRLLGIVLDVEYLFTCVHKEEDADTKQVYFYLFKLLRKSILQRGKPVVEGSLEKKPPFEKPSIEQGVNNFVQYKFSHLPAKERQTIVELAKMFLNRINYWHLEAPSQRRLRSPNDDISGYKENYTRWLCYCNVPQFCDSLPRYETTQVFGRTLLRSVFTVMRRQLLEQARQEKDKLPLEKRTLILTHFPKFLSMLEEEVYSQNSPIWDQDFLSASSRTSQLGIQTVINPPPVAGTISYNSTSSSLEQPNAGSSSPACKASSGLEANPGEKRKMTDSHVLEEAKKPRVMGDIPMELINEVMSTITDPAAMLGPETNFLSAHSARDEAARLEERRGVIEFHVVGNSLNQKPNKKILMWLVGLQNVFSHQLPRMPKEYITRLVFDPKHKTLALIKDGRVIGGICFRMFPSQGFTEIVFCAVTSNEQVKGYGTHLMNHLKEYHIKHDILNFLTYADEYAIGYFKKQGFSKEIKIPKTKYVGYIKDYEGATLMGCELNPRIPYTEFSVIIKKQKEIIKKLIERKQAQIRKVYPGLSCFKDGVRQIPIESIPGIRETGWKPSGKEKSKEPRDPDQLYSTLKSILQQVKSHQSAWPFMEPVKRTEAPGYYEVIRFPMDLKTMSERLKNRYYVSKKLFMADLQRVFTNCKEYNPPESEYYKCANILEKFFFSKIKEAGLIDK
Test [6] deals with T1, Histone acetyltransferase p300. Put plainly: Inhibition of full length GST-p300 expressed in Sf9 cells assessed as histone acetylation.
For test [7] the target is unchanged. Put plainly: Inhibition of GST-p300 HAT expressed in bacteria assessed as histone acetylation. The essentials:
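Recombinant histones H1, H2A, H2B, H3 and H4 were acetylated in vitro by the p300 HAT domain. Compounds were tested at 25–400 µM, or from 0.19 µM for one compound. Acetylated histones were detected by gel autoradiography, with Coomassie staining for total histone. IC50 was taken from densitometric dose–response curves, as the mean of at least three separate experiments.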

For test [8], the system named is HeLa. Put plainly: Reduction of acetylation in HeLa cells expressing H2B-EYFP at 40 uM. Format: functional, Homo sapiens. Also noted: scale not given: the % may be the effect or the level left. The gist of the method: (§2)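 HeLa cells stably expressing H2B-EYFP were grown in 10% FCS-DMEM and treated with 20 or 40 µM compound or DMSO. Cells were then immunostained for acetyl-H3. Mean anti-acetyl-H3 fluorescence was normalized to H2B-EYFP fluorescence in the same cells and expressed as percent inhibition versus DMSO. Each of three independent experiments analyzed 150 cells; mean and standard error are reported.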

Test [9] relates to HeLa. Put plainly: Cytotoxicity in HeLa cells expressing H2B-EYFP above 20 uM. Format: functional, cell-based. As to conditions: Homo sapiens, in the assay text read “above 40 uM” for “above 20 uM”. The gist of the method:
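Cell toxicity in compound-treated H2B-EYFP HeLa cells was scored as decreased H2B-EYFP fluorescence.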

The target of test [10] is Histone acetyltransferase KAT2A (Homo sapiens) (UniProt Q92830). Kind of test: Activity of GST-GCN5 assessed as HAT activity at 5 uM. The essentials:
as §1

The target of test [11] is T1, Histone acetyltransferase p300. Put plainly: Activity of GST-p300 HAT assessed as HAT activity at 5 uM. The essentials:
as §1

The subject of test [12] is HeLa. Kind of test: Reduction of acetylation in HeLa cells expressing H2B-EYFP at 20 uM. Type of test: functional, Homo sapiens. Also noted: scale not given: the % may be the effect or the level left. The essentials: as §2

Calls of active or inactive are those of the source. No cut-off for these calls is given here.

T1 sequence (Q09472 whole entry, the tested form may be a part): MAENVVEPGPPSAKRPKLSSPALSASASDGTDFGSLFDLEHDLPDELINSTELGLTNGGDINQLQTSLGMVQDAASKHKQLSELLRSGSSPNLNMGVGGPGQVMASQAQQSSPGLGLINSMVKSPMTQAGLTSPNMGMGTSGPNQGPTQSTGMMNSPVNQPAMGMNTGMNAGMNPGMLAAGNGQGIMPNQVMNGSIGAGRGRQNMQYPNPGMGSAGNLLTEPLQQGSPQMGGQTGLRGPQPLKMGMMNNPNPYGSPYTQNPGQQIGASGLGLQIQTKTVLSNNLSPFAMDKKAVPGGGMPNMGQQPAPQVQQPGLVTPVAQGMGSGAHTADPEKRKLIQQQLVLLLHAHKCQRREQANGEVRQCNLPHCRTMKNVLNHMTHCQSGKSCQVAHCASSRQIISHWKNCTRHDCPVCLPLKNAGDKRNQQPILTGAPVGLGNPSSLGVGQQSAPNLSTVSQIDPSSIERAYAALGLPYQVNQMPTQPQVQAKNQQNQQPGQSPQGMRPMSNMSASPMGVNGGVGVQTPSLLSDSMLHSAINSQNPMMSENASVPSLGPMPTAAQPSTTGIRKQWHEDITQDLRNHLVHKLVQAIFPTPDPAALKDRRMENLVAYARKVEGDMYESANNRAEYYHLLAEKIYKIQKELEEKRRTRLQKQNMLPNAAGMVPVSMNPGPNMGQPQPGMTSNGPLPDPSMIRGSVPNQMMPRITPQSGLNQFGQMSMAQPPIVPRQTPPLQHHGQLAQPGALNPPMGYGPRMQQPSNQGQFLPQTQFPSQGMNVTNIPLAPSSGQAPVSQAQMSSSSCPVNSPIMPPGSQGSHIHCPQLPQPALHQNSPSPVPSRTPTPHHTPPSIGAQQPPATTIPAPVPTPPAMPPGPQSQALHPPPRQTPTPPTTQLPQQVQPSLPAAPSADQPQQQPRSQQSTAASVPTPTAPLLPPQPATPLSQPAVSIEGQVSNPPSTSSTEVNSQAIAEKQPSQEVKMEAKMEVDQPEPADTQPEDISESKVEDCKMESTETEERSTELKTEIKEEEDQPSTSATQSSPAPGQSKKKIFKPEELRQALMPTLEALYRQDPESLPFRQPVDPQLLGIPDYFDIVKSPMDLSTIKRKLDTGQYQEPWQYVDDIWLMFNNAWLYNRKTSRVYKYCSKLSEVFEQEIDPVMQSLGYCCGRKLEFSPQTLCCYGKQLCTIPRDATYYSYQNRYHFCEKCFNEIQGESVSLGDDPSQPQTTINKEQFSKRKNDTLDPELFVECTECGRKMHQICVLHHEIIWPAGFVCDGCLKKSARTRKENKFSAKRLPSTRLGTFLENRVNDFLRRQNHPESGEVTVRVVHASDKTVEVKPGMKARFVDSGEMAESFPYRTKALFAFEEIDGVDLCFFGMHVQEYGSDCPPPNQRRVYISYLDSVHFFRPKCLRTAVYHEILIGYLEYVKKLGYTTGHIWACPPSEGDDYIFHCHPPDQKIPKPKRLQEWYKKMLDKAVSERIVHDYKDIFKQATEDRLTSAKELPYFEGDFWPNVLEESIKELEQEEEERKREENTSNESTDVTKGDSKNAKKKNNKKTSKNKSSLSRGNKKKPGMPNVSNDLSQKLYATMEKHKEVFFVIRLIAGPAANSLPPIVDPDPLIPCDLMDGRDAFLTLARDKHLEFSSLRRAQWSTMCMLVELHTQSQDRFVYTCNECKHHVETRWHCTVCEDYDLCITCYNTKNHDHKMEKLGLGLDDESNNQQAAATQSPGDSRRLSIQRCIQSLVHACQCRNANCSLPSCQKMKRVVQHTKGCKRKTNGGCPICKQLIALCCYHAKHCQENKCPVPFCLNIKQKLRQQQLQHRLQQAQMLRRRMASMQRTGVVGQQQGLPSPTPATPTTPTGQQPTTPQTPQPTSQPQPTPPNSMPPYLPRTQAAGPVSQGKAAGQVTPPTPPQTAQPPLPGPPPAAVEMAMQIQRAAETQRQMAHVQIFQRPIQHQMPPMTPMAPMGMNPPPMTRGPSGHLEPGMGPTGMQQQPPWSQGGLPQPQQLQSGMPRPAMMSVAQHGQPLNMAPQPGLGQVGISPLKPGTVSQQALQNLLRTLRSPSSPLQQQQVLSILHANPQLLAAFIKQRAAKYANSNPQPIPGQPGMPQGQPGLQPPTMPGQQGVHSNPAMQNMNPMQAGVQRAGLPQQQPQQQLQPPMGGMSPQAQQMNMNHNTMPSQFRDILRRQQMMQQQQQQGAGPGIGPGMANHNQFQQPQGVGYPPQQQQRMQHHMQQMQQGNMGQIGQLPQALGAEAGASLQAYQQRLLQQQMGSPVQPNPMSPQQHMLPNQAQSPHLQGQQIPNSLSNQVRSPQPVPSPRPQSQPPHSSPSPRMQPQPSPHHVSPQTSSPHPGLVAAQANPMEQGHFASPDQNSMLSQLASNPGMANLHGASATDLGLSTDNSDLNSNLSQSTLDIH
Histone acetyltransferase KAT2A (Homo sapiens), sequence (Q92830 2-837 limits assumed): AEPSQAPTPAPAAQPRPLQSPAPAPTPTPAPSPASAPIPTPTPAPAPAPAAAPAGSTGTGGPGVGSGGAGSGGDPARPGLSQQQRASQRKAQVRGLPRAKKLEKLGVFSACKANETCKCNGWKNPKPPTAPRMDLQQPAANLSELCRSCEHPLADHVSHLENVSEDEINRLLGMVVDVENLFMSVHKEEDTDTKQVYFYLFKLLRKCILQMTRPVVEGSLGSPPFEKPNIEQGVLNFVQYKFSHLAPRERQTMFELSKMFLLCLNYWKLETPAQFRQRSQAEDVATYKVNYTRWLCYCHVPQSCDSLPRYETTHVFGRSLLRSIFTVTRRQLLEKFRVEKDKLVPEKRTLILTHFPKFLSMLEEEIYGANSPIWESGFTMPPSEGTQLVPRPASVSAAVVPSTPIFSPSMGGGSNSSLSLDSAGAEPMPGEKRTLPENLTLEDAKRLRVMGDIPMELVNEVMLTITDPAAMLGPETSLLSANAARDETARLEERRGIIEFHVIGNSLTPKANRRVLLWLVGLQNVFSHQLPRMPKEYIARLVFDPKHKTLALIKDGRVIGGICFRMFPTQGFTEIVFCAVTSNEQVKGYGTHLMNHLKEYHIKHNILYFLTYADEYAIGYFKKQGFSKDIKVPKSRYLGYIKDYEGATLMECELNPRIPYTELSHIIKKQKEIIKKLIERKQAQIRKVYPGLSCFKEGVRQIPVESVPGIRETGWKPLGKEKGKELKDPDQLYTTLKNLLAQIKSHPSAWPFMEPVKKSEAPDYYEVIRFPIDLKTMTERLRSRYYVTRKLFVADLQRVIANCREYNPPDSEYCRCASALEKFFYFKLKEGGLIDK

The IC50 is the concentration needed to halve the response being measured. Consider `O=C(/C=C(O)/C=C/c1ccc(O)c(Br)c1)/C=C/c1ccc(O)c(Br)c1`, for which the IC50 in [1] was found to be 33 µM.
`COc1cc(/C=C2\CCC/C(=C\c3ccc(O)c(OC)c3)C2=O)ccc1O` [CYCLOVALONE]: the IC50 in test [1] is 111 µM.
As for `O=C(/C=C(O)/C=C/c1ccc(O)c(C(=O)O)c1)/C=C/c1ccc(O)c(C(=O)O)c1`, the Activity is 50% in [2], 38% in test [3] and 68% in [5]. The outcome in test [4] was inactive. The IC50 in test [1] was 21 µM.
On to `O=C1/C(=C/c2ccc(O)c(C(=O)O)c2)CCC/C1=C\c1ccc(O)c(C(=O)O)c1`, for which the IC50 in [1] came out at 168 µM.
For the compound `COc1cc(/C=C/C(=O)CC(=O)/C=C/c2ccc(O)c(OC)c2)ccc1O`, the result in test [6] and in test [7] was inactive.
Consider `O=C(/C=C(O)/C=C/c1ccc(O)c(O)c1)/C=C/c1ccc(O)c(O)c1`, for which the IC50 in test [1] came out at 46 µM.
For the compound `O=C1/C(=C/c2ccc(O)c(Br)c2)CCC/C1=C\c1ccc(O)c(Br)c1`, the Activity in test [8] was more than 50%; in [10] it was 70%; in test [11] it was 50%; in test [12], 30%. The result in test [9] was Active. Further, the half-maximal inhibitory concentration (IC50) in test [1] was determined as 5 µM.
`O=C1/C(=C/c2ccc(O)c(O)c2)CCC/C1=C\c1ccc(O)c(O)c1`: the IC50 in test [1] was found to be 233 µM.
